Experimental data as given in ChEMBL document CHEMBL4619773, “Chemoreactive-Inspired Discovery of Influenza A Virus Dual Inhibitor to Block Hemagglutinin-Mediated Adsorption and Membrane Fusion” (J Med Chem, 2020).
Calls of active or inactive are those of the source. The calls are words filed in the database; no cut-off is given here.

Assays:
Influenza A virus [1] = test: Antiviral activity against Influenza A virus (A/Puerto Rico/8/1934(H1N1)) infected in Kunming mouse assessed as improvement in body weight at 20 to 40 ug/day dosed intranasally starting 4 hrs after viral challenge and continued for 7 days and measured up to day 14 by plaque assay; format: functional, organism-based
Procedure, shortened: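 Groups of 10 female Kunming mice were infected intranasally with PR8 (1000 PFU/mouse) on day 0 and dosed once daily for seven days. Weight and clinical signs were recorded daily. Mice losing more than 25% of pre-infection weight were scored dead and euthanized; survivors were killed on day 14.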

[2] = Selectivity index, ratio of CC50 for cytotoxicity in dog MDCK cells assessed as reduction in cell viability incubated for 48 hrs by crystal violet staining based assay to […] in dog MDCK cells assessed as reduction in cell viability incubated for 48 hrs by crystal violet staining based assay
[3] = Cmax in mouse at 5 mg/kg, po administered as single dose; format: ADME, organism-based; parameters: dose 5 mg/kg, route oral; details: in vivo
Procedure, shortened: (§1)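 Male Kunming mice (20-25 g) and male Sprague Dawley rats (180-220 g) were fasted 12 h before dosing. Oral dosing was by gavage as a suspension in 0.5% sodium carboxymethyl cellulose; iv dosing was via tail vein in PEG400. Serial plasma samples were taken to 24 h, protein-precipitated with acetonitrile plus N-CH3 internal standard, and quantified by LC-MS/MS (n=3). Bioavailability = AUCoral/AUCiv.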

[4] = Metabolic stability in mouse liver microsomes at 2 uM after 60 mins; format: ADME, Microsome; details: read-out: Stability
Procedure, shortened: (§2)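 Mouse, rat or human liver microsomes (final 0.5 mg/mL protein) were preincubated with an NADPH-regenerating system in 50 mM Tris-HCl pH 7.4 at 37 °C for 5 min. Compound was added at 2 µM final and incubated at 37 °C; NADPH-free incubations served as controls. Reactions were quenched with acetonitrile plus internal standard at 60 min. Percent remaining was measured by LC-MS/MS (n=3).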

[5] = Cmax in rat at 3.5 mg/kg , po administered as single dose; format: ADME, organism-based; parameters: dose 3.5 mg/kg, route oral; details: in vivo; procedure, shortened: as §1
[6] = Tmax in rat at 3.5 mg/kg , po administered as single dose; format: ADME, organism-based; details: in vivo
Procedure, shortened: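 Male Kunming mice (20–25 g) and male SD rats (180–220 g) were fasted 12 h before dosing. Compound was suspended in 0.5% CMC-Na and given by gavage (5 mg/kg mice, 3.5 mg/kg rats), or dissolved in PEG400 and given iv via tail vein (0.5 mg/kg mice, 0.35 mg/kg rats). Plasma was sampled from 5 min to 24 h and analysed by LC-MS/MS (n=3). F = AUCoral/AUCiv.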

[7] = Half life in rat at 3.5 mg/kg , po administered as single dose; format: ADME, organism-based; details: in vivo; procedure, shortened: as §1
[8] = AUC (0 to t) in rat at 0.35 mg/kg /kg, iv administered as single dose; format: ADME, organism-based; details: in vivo; procedure, shortened: as §1
[9] = Cumulative drug excretion in rat urine at 3.5 mg/kg, po administered as single dose measured after 72 hrs; format: ADME, organism-based; details: read-out: Drug excretion
Procedure, shortened: (§3)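 Single oral (gavage, 0.5% CMC-Na) or iv (tail vein, PEG400) dosing was given to male Kunming mice or Sprague Dawley rats held in metabolic cages. Urine and feces were collected at intervals to 72 h. Feces were dried, ground and homogenized in water (1:9 w/v). Samples were precipitated with acetonitrile containing internal standard and analysed by LC-MS/MS.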

[10] = Cumulative drug excretion in rat feces at 3.5 mg/kg, po administered as single dose measured after 72 hrs; format: ADME, organism-based; details: faeces, read-out: Drug excretion; procedure, shortened: as §3
[11] = Metabolic stability in human liver microsomes at 2 uM after 60 mins; format: ADME, Microsome; details: read-out: Stability; procedure, shortened: as §2
Influenza A virus [12] = test: Antiviral activity against Influenza A virus (A/Puerto Rico/8/1934(H1N1)) infected in Kunming mouse assessed as decrease in pulmonary viral titers at 5 to 10 mg/kg/day, po starting 4 hrs after viral challenge and continued for 4 days by plaque assay; format: functional, organism-based
Procedure, shortened: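 Four-week-old female Kunming mice were infected intranasally with PR8 (500 PFU/mouse in 40 µL PBS), randomized, and dosed once daily orally or intranasally. On day 4 the mice were euthanized; lungs were removed, weighed, homogenized in PBS, and titrated by plaque assay.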

[13] = Toxicity in Kunming mouse assessed as effect on AST level at 5 to 10 mg/kg/day, po for 7 days; format: organism-based; details: in vivo, 168 h
Procedure, shortened: (§4)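 Male Kunming mice (20–25 g) received compound orally at 5 or 10 mg/kg/day, suspended in 0.5% sodium carboxymethyl cellulose, once daily for 7 days; controls received vehicle. Serum was collected under isoflurane 24 h after the last dose. AST, ALT, CR, BUN, LDH, CK and CK-MB were measured with commercial kits.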

[14] = Toxicity in Kunming mouse assessed as effect on creatine kinase level at 5 to 10 mg/kg/day, po for 7 days; format: organism-based; details: in vivo, 168 h; procedure, shortened: as §4
[15] = Toxicity in Kunming mouse assessed as effect on CK-MB level at 5 to 10 mg/kg/day, po for 7 days; format: organism-based; details: in vivo, 168 h; procedure, shortened: as §4
Influenza A virus [16] = test: Antiviral activity against Influenza A virus (A/Puerto Rico/8/1934(H1N1)) infected in MDCK cells assessed as decrease in viral titers at 50 ug/ml added during adsorption stage and measured 24 hrs post infection by HA assay; format: functional, organism-based
Procedure, shortened: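 MDCK cells were infected at high moi (≈3.0 PFU/cell). Virus-containing supernatants were serially diluted 2-fold and mixed with an equal volume of 1% chicken red blood cells. After 60 min at 4 °C, wells were scored for button sedimentation versus opaque agglutination to give titers.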

Influenza A virus [17] = test: Antiviral activity against luciferase tagged Influenza A virus H5N1 pseudovirus infected in MDCK cells assessed as reduction in virus infection at 50 ug/ml using compound pre-treated virus for infection and measured after 48 hrs by luciferase reporter gene assay; format: functional, organism-based
Procedure, shortened: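 MDCK cells infected with luciferase-expressing H5N1 HA/NA pseudotyped HIV-based virus were treated with compound under four different treatment regimens. Infection was quantified by firefly luciferase glow assay.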

[18] = molecular target: Hemagglutinin (Influenza A virus (A/Puerto Rico/8/1934(H1N1))) (UniProt P03452); test: Inhibition of conformational changes in Influenza A virus (A/Puerto Rico/8/1934(H1N1)) Hemagglutinin assessed as increase in retention amount of HA1 subunit on HA proteins at 25 to 50 ug/ml added before acidification incubated for 1 hr by conformational change inhibition assay
Chain of Hemagglutinin (Influenza A virus (A/Puerto Rico/8/1934(H1N1))) (P03452 whole entry, the tested form may be a part): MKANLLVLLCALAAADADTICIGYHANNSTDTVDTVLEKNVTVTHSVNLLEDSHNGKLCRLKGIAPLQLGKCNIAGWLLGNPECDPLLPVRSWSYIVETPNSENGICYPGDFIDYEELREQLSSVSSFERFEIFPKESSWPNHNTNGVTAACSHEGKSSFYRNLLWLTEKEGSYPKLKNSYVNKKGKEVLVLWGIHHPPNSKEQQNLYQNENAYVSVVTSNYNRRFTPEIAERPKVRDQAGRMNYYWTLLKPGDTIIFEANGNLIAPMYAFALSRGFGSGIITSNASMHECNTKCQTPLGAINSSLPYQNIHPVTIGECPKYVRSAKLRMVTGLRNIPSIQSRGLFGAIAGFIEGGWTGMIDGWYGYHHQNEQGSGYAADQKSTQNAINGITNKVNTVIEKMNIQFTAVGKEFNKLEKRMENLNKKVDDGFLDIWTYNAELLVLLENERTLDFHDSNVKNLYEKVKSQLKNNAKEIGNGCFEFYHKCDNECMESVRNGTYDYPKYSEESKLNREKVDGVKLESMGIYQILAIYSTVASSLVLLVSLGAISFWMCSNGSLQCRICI
Procedure, shortened: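 C-terminal biotinylated H1/PR8 HA (0.2 µg/ml) was captured on streptavidin plates for 1 h at RT. Compound (50, 25, 12.5 µg/ml) was added for 1 h, then 1 M acetate pH 5.25 for 20 min. 2.5 mM DTT was applied for 60 min to remove HA1 from postfusion HA. Retained HA1 was detected with anti-HA1 head antibody and HRP secondary, read as A450 with TMB.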

[19] = molecular target: Hemagglutinin (Influenza A virus (A/Puerto Rico/8/1934(H1N1))) (UniProt P03452); test: Inhibition of trypsin-mediated cleavage of Influenza A virus (A/Puerto Rico/8/1934(H1N1)) Hemagglutinin (HA0) at 50 ug/ml incubated for 30 mins by Coomassie blue fast staining and SDS-PAGE gel based trypsin susceptibility assay
Procedure, shortened: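 About 5 µg PR8 HA protein was preincubated with about 50 µg/ml compound for 30 min at RT; controls received 2% DMSO. Samples were acidified with 1 M sodium acetate pH 5.0 (one kept at pH 7.0) for 20 min at 37 °C, then neutralized with 200 mM Tris pH 8.5. TPCK-trypsin was added at 1:50 by mass for 30 min at 37 °C. Samples were run on non-reducing 12% SDS-PAGE with Coomassie staining.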

In the case of `CC(=O)c1cc(C)c(O)c(Cc2[nH]c3ccccc3c2Cc2c(O)c(C)cc(C(C)=O)c2O)c1O`, the Activity (Influenza A virus [1]) is reported as “Active”, the “Ratio CC50/IC50” value [2] is reported as 55.8 and the Cmax [3] is reported as 16 ng/mL. The remaining at 1 h, 2 µM [4] was 0.8%, the Cmax [5] was 287 ng/mL and the Tmax [6] was 4.3 h. It also gave a half-life [7] of 3.3 h, an AUC(0-t) [8] of 10100 ng·h/mL and a dose excreted at 72 h [9] of 0.004%. For the same compound, the dose excreted at 72 h [10] was 96.4%, the remaining at 1 h, 2 µM [11] was 71.6% and the Activity (Influenza A virus [12]) was “Active”. The Activity [13] was “Non-Toxic”, the Activity [14] was “Non-Toxic” and the Activity [15] was “Non-Toxic”. For the same compound, the Activity (Influenza A virus [16]) was “Active”, the inhibition (Influenza A virus [17]) was “Active” and the inhibition [18] was “Active”. For the same compound, the inhibition [19] was “inactive”.
